Reference: the RNAGym collection of RNA variant scans (doi:10.1126/science.aae0568)
Fewer inactive variants are shown than the library holds.

B1: tRNA (parent)
chain: GUUCCGUUGGCGUAAUGGUAACGCGUCUCCCUCCUAAGGAGAAGACUGCGGGUUCGAGUCCCGUACGGAACG

Variants of: B1
Experiment: yeast fitness relative to wild type (ratio to wild type); higher = fitter; tRNA-Arg(CCU), competitive growth, 37 C, YPD
Summary of the method: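 Start and end populations of a pooled competition were compared by 100-nucleotide paired-end sequencing of gene amplicons. The Saccharomyces cerevisiae strains carried tRNA-Arg(CCU) gene variants at the native genomic locus, synthesised with a 3% per-site mutation rate at 69 sites, and competed in YPD at 37°C for 24 hours in six parallel replicates. Darwinian fitness relative to wild type was based on the change in genotype frequencies. Genotypes required ≥ 100 starting reads, and estimates < 0.5 were set to 0.5.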
G25A G50A C66U showed a yeast fitness of 0.629. In the case of C4G U7C C27A U59G, the yeast fitness is reported as 0.574. Work on C11U G12A G44C C46U yielded a yeast fitness of 0.575. With A15G A57G C62G C66U the yeast fitness was ≤ 0.5. For G17C C27U C34U A42U, the yeast fitness was ≤ 0.5. In the case of C4G C55A, the yeast fitness is reported as 0.778. Work on C33A C61A C62U C66U yielded a yeast fitness of 0.562. Variant C29U C46U has a yeast fitness of 0.929. For C5G U13G A14U G48C, the yeast fitness was ≤ 0.5. In the case of U7G G63A G67C, the yeast fitness is reported as ≤ 0.5. Variant A37G A42C has a yeast fitness of 0.806. With U28A G41A G67A the yeast fitness was ≤ 0.5. For C5G G17A C62A, the yeast fitness was ≤ 0.5. With G25A G50C U54C the yeast fitness was 0.627. With G6C G10C C30U U35A the yeast fitness was ≤ 0.5. With G10C A21C C22G A36G A57C the yeast fitness was ≤ 0.5. In the case of C55U G63A A65G, the yeast fitness is reported as ≤ 0.5. For C4U U8C C27G A45C U47C C55U, the yeast fitness was ≤ 0.5. Variant U3A G25C U47A has a yeast fitness of 0.547. Work on G9A A36U G39A yielded a yeast fitness of 0.535. Variant C11U C34G has a yeast fitness of 0.591. With U3A C60A the yeast fitness was 0.677. Work on C4G G9A G50C yielded a yeast fitness of 0.642. For G18A C27U A37G A70C, the yeast fitness was ≤ 0.5. U7A C11A A21C C29U C49U showed a yeast fitness of 0.544. For G10A U26A A43G A70U, the yeast fitness was ≤ 0.5. In the case of U3A C27G C31U C33U A42C A70U, the yeast fitness is reported as ≤ 0.5. With C5A C31A A37C C46U the yeast fitness was ≤ 0.5. C4U A42U G67C showed a yeast fitness of 0.676. With A20G C31U G41C A43C C60G the yeast fitness was ≤ 0.5. In the case of A14C G25C U47A G63C, the yeast fitness is reported as 0.678. In the case of C31G C61U, the yeast fitness is reported as 0.834. A65G A69U gave a yeast fitness of 0.993. In the case of U2A U16C C30A A43C, the yeast fitness is reported as ≤ 0.5. For G6C G17A A36U C46A C49U C66A, the yeast fitness was ≤ 0.5. With U2G C4U G56A C61A C62U A65U A69C the yeast fitness was ≤ 0.5. With U13C A20C C22U C60G the yeast fitness was ≤ 0.5. In the case of C5A U53G C60A, the yeast fitness is reported as ≤ 0.5. In the case of C34A A40C A42U, the yeast fitness is reported as ≤ 0.5. U19C C31A G41C gave a yeast fitness of 0.577. U3A G12A gave a yeast fitness of 0.826. Work on A15G G18A yielded a yeast fitness of 0.793. For A14C U32G U47C C55G, the yeast fitness was ≤ 0.5. Variant C5U C30U has a yeast fitness of 0.942. For C4U A21U C55U, the yeast fitness was ≤ 0.5. For G18C G23A C24U C61U, the yeast fitness was ≤ 0.5. For A20U U28C A69C, the yeast fitness was 0.699. With U7A A36C G51C the yeast fitness was ≤ 0.5. U13A C27U A69U gave a yeast fitness of 0.864. With U32C A45U C46G A69C the yeast fitness was ≤ 0.5. For C5G G38A A69U, the yeast fitness was 0.559. Work on C11A A42G C61A yielded a yeast fitness of 0.618. With U54A A57U G63C A69U the yeast fitness was ≤ 0.5. For G48C G56A C61A, the yeast fitness was ≤ 0.5. With U26A A40U C61U the yeast fitness was 0.656. For A15C C33U C49U, the yeast fitness was ≤ 0.5. For U32G C46U A69U, the yeast fitness was 0.602. In the case of U3C C11A C27G C33A A43C C46A, the yeast fitness is reported as 0.687. For A14U A15G C33U A42C, the yeast fitness was ≤ 0.5. With G44C G63C G68A the yeast fitness was ≤ 0.5. In the case of U3C U26C C30U A37G C61A, the yeast fitness is reported as ≤ 0.5. With U7G A20U the yeast fitness was 0.742. Work on A20U G52A yielded a yeast fitness of 0.759. U64C A69C showed a yeast fitness of 0.983. G6A C11U C34G gave a yeast fitness of 0.567. With A21U U32C A36G A37U the yeast fitness was ≤ 0.5. Work on G38A C46A A57G yielded a yeast fitness of 0.769. With G6C C24U G52A the yeast fitness was ≤ 0.5. U47A C62U gave a yeast fitness of 0.842. For C5U G9C G52C U54C A69C, the yeast fitness was ≤ 0.5. Work on A15C C46A yielded a yeast fitness of 0.86. With A21G U35C A65U the yeast fitness was ≤ 0.5. Work on C4G A45U G48C yielded a yeast fitness of 0.501. With G9A C34A G58A A70C the yeast fitness was ≤ 0.5. With C4G G18C G58C C61U G68A the yeast fitness was 0.615. With C4U G17A C22U G68C the yeast fitness was ≤ 0.5. In the case of A15U C27G C62A C66A, the yeast fitness is reported as ≤ 0.5. In the case of C4U U54A C62U, the yeast fitness is reported as ≤ 0.5. In the case of C55A U59G A65C, the yeast fitness is reported as ≤ 0.5. U26C C61G gave a yeast fitness of 0.591. Variant C27U U28A U32A C34U A36C has a yeast fitness of 0.554. With G12A C24G U35A A36G A40C G67A the yeast fitness was ≤ 0.5. For U16C C33U A36C A45C U64G, the yeast fitness was ≤ 0.5. Work on C11A C24U C31U yielded a yeast fitness of 0.547. In the case of A20G A36U C66A, the yeast fitness is reported as 0.529. For C29U A43G G44A C46A, the yeast fitness was 0.609. With G23A C29G U64A the yeast fitness was ≤ 0.5. With U26C C27G A69C the yeast fitness was ≤ 0.5. For C4G A14U C24U C49G G63A, the yeast fitness was ≤ 0.5. G23A A43C G44A A65G showed a yeast fitness of 0.637. In the case of G41C U64G, the yeast fitness is reported as 0.735. Variant A14U G23C C55A has a yeast fitness of 0.559. With U26C C27G C60G C62U the yeast fitness was 0.624. For C22U A37U G58A A69C, the yeast fitness was ≤ 0.5. With A21U A36G C49A G63A the yeast fitness was ≤ 0.5. With G10C A21C C30U G41C the yeast fitness was ≤ 0.5. With G39C G68U the yeast fitness was 0.762. C4U A15C C46U gave a yeast fitness of 0.7. In the case of C4A C5U C34U, the yeast fitness is reported as ≤ 0.5. In the case of C4U A42G, the yeast fitness is reported as 0.868. With A43U A65U C66A the yeast fitness was ≤ 0.5. Variant A43U G58C has a yeast fitness of 0.892. C5U G18A showed a yeast fitness of 0.76. Variant U7G C61U G68A has a yeast fitness of 0.533. Work on U26A C62A yielded a yeast fitness of 0.803. For U2C C27G, the yeast fitness was 0.748. Variant C27A G58C A69C has a yeast fitness of 0.719. Work on C29A C30A G67U yielded a yeast fitness of 0.667. For G6A C11G C61G, the yeast fitness was ≤ 0.5. With A20G U32G the yeast fitness was 0.672. For A15C C22G A43C, the yeast fitness was ≤ 0.5. Variant C31U G50A has a yeast fitness of 0.904. In the case of G10C C29G U32G, the yeast fitness is reported as ≤ 0.5. In the case of U16G G17C A43U G52C, the yeast fitness is reported as ≤ 0.5. For C30U C49G, the yeast fitness was 0.718. In the case of U28A C29G C33A A42U A70U, the yeast fitness is reported as 0.531. Work on C27U C46U G48A A69C yielded a yeast fitness of 0.696. For U16A C49U A69U, the yeast fitness was 0.647. With G9A C31U C49U A69C the yeast fitness was ≤ 0.5. In the case of G25A A43G A45U C46U, the yeast fitness is reported as ≤ 0.5. In the case of C22G A37C A42G, the yeast fitness is reported as ≤ 0.5. For U26G U35C G63A A70G, the yeast fitness was ≤ 0.5. With C4G C62U the yeast fitness was 0.869. Variant C30A C31U A36G has a yeast fitness of 0.587. For G9A C27G C29A C49G, the yeast fitness was ≤ 0.5. In the case of G9C C34G U47C C49U, the yeast fitness is reported as ≤ 0.5. In the case of C31A G39A G48A C61U A65C, the yeast fitness is reported as 0.5. In the case of U3C G63C, the yeast fitness is reported as 0.747. For G10C U19G C62G, the yeast fitness was ≤ 0.5. For U3G G12C U19C C60U, the yeast fitness was ≤ 0.5. For G17C A45U A65C, the yeast fitness was ≤ 0.5. For C33U C62A, the yeast fitness was 0.824. With U8G A21U G56A the yeast fitness was ≤ 0.5. With U2C G9U C61G the yeast fitness was ≤ 0.5. For U3G C11U C46U C61G, the yeast fitness was ≤ 0.5. C30G G48A gave a yeast fitness of 0.633. Variant U8C U19G C22U C31U A40U G67A has a yeast fitness of 0.53. Variant U16C C31G G39A A57U has a yeast fitness of 0.692. C5G G10C U35G G50A C55U A69C gave a yeast fitness of 0.607. With C29U A57G C60G U64C the yeast fitness was 0.609. For C33U A42C, the yeast fitness was 0.63. In the case of C4U C22G U28A A36U C66U, the yeast fitness is reported as ≤ 0.5. For A45C C61U, the yeast fitness was 0.992. With C4A U32C G48C C55U the yeast fitness was ≤ 0.5. G12C A14G G25A G41C U54G A65G G68U A70C gave a yeast fitness of 0.545. In the case of U7A A42G G68C, the yeast fitness is reported as ≤ 0.5. In the case of A45C G52C, the yeast fitness is reported as 0.762. C5G G63A showed a yeast fitness of 0.843. For G6A G18C A21C C33A G56A, the yeast fitness was ≤ 0.5. With C11G A15U C24G A40G C62U the yeast fitness was ≤ 0.5. Work on G9A U47A A69U yielded a yeast fitness of 0.676. U13A A40C showed a yeast fitness of 0.789. With G10A C31A A37C the yeast fitness was ≤ 0.5. In the case of U7A C33A A45C G68A, the yeast fitness is reported as ≤ 0.5. Work on G17C U53G A70U yielded a yeast fitness of 0.564. With U3C G9A A21G A40G G56A U64C the yeast fitness was ≤ 0.5. With C22A C24U G44C G48A the yeast fitness was ≤ 0.5. For G25A A57G, the yeast fitness was 1.08. For C11A C27G G50A U64G, the yeast fitness was ≤ 0.5. In the case of A20U C34A G38A U59A, the yeast fitness is reported as ≤ 0.5. For U19C C49A G68C, the yeast fitness was ≤ 0.5. With U2G U16G C27A A36C A70C the yeast fitness was ≤ 0.5. For A43C C55A, the yeast fitness was 0.588. In the case of C5A C11A C30U C31A C61A, the yeast fitness is reported as ≤ 0.5. In the case of A14G G39A G44C C61A G63C, the yeast fitness is reported as ≤ 0.5. In the case of G17A C27G C61U, the yeast fitness is reported as ≤ 0.5. For G12U C60G, the yeast fitness was ≤ 0.5.
